Test results taken from ChEMBL document CHEMBL4028902, “Azetidine and Piperidine Carbamates as Efficient, Covalent Inhibitors of Monoacylglycerol Lipase” (J Med Chem, 2017).
Active and inactive are the calls of the source. The rule behind the calls is not given here.

Legend:
[1] = molecular target: T1, Fatty-acid amide hydrolase 1 (Homo sapiens, UniProt O00519); assay: Inhibition of human recombinant FAAH using arachidonoyl-AMC as substrate preincubated for 30 mins followed by substrate addition measured after 60 mins by fluorescence assay
T1 sequence (O00519 whole entry): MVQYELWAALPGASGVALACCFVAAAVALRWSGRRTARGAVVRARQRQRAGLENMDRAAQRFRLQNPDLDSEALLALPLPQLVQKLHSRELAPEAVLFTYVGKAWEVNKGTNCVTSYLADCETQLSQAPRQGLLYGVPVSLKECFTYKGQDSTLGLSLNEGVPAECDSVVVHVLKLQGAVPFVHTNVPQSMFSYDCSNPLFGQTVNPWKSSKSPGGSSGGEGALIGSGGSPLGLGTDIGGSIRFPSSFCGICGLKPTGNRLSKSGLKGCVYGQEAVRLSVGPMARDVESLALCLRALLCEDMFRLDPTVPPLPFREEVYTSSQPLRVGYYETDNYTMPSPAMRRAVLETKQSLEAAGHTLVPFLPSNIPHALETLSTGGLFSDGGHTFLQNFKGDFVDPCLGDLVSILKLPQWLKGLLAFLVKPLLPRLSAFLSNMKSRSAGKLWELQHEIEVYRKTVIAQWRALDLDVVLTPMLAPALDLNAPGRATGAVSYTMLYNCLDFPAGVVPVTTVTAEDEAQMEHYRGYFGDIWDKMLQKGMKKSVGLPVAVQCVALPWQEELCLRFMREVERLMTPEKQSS
Procedure, shortened: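 Human recombinant FAAH (0.0125 unit final) in 50 mM Tris pH 9.0, 1 mM EDTA, preincubated 30 min at room temperature with compound (final 30 μM–0.3 nM). Arachidonoyl-AMC added (5 μM final), reaction run 60 min, fluorescence Ex/Em 355/460. Percent inhibition versus no-compound and full-inhibition controls.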

[2] = Lipophilicity, log D of the compound; type: physicochemical; conditions: octanol/water
Mus musculus [3] = assay: In vivo inhibition of MAGL in C57Bl6 mouse assessed as increase in 2-AG levels in brain at 10 mg/kg, sc after 8 hrs by LC-MS/MS method relative to control; type: functional
Procedure, shortened: (§1)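 C57Bl6 mice, 7 weeks old, 4 per cage, food and water ad libitum, dosed subcutaneously in DMSO/Cremophor/saline (5:5:90, v/v/v). Brains taken after isoflurane, cardiac puncture and cervical dislocation at 0.5, 1, 2, 4, 8, 12 and 24 h (3 mice per time point); vehicle group at 1 h. Frozen in liquid nitrogen, homogenized in 3 volumes PMSF/NH4OAc buffer pH 2.0, d5-2-AG internal standard, ACN extraction, LC-MS/MS (positive ESI, SRM).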

[4] = Ratio of unbound drug level in C57Bl6 mouse brain to plasma at 10 mg/kg, sc; type: ADME, organism-based
Procedure, shortened: (§2)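 Subcutaneous dosing of C57Bl6 mice in DMSO/Cremophor/saline (5:5:90). Plasma (NaF/K2EDTA tubes) and cerebellum collected at 0.5–24 h, 3 mice per time point. Cerebellum diluted 1:4 (w/v) with water and homogenized; samples deproteinated with methanol/acetonitrile plus internal standard, then HPLC-MS/MS. LLOQ 1.0 ng/mL plasma, 0.5 ng/mL brain homogenate. PK parameters by noncompartmental analysis.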

[5] = Tmax in C57Bl6 mouse at 10 mg/kg, sc; type: ADME, organism-based; conditions: in vivo; procedure, shortened: as §2
Brain [6] = assay: Unbound drug level in C57Bl6 mouse brain at 10 mg/kg, sc at 0.5 hrs; type: ADME, organism-based; conditions: in vivo; procedure, shortened: as §2
Mus musculus [7] = assay: Time required for unbound brain concentration to reach above in vitro IC50 for recombinant human MAGL in C57Bl6 mouse at 10 mg/kg, sc; procedure, shortened: as §2
Mus musculus [8] = assay: In vivo inhibition of MAGL in C57Bl6 mouse assessed as increase in 2-AG levels in brain at 1 mg/kg, sc measured at 0.5 hrs by LC-MS/MS method relative to control; type: functional; procedure, shortened: as §1
Mus musculus [9] = assay: In vivo inhibition of MAGL in C57Bl6 mouse assessed as increase in 2-AG levels in brain at 1 mg/kg, sc measured after 1 to 24 hrs by LC-MS/MS method; type: functional, organism-based; procedure, shortened: as §1
Brain [10] = assay: Ratio of unbound drug level in C57Bl6 mouse brain at 10 mg/kg, sc to 1 mg/kg, sc; type: ADME, organism-based; conditions: in vivo; procedure, shortened: as §2
[11] = molecular target: T2, CES1 (liver carboxylesterase 1) (Homo sapiens, UniProt P23141); assay: Inhibition of human CES1 at 10 uM relative to control
T2 sequence (P23141 whole entry): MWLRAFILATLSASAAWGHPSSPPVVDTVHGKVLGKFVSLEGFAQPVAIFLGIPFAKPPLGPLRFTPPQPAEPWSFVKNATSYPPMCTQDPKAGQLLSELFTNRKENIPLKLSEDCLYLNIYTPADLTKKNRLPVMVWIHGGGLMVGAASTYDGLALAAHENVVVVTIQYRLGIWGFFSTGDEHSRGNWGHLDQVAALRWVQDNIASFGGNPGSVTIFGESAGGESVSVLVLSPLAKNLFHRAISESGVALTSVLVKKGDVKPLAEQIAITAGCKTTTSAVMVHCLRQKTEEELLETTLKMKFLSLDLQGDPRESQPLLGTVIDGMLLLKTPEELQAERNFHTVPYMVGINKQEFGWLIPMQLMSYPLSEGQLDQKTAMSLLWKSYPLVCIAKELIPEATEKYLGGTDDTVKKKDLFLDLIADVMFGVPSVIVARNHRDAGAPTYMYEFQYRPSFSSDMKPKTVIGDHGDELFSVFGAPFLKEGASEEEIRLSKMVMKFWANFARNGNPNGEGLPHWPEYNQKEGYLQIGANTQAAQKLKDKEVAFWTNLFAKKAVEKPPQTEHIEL

[12] = Ratio of unbound drug level in C57Bl6 mouse brain to plasma at 1 to 10 mg/kg, sc; type: ADME, organism-based
Mus musculus [13] = assay: In vivo inhibition of MAGL in C57Bl6 mouse assessed as increase in 2-AG levels in brain at 1 mg/kg, sc measured at 2 hrs by LC-MS/MS method; type: functional, organism-based; procedure, shortened: as §1
[14] = molecular target: T3, Platelet-activating factor acetylhydrolase (Homo sapiens) (UniProt Q13093); conditions: 10 uM
T3 sequence (whole entry): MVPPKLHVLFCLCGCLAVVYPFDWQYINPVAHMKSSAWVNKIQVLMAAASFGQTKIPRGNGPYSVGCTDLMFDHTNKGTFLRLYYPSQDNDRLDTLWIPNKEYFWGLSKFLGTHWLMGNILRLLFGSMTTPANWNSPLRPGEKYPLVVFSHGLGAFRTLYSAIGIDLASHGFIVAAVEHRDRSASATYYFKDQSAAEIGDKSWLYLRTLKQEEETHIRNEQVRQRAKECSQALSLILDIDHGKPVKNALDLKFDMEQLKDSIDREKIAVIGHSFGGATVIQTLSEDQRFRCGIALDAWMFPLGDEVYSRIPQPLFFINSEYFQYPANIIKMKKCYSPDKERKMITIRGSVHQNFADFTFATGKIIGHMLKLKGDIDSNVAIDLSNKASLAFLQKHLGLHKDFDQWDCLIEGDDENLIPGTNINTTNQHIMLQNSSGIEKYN

| Compound | IC50 [1] [nM] | logD [2] | fold change (FC) (Mus musculus [3]) | Kp uu [4] | Tmax [5] [min] | Drug uptake(free) (Brain [6]) [nM] | Time (Mus musculus [7]) [h] | fold change (FC) (Mus musculus [8]) | inhibition (Mus musculus [9]) | Ratio (Brain [10]) | inhibition at 10 µM [11] [%] | Kp uu [12] | inhibition (Mus musculus [13]) | inhibition [14] [%] |
| --- | --- | --- | --- | --- | --- | --- | --- | --- | --- | --- | --- | --- | --- | --- |
| O=C(OC(C(F)(F)F)C(F)(F)F)N1CC(c2ccn(-c3ccccc3)n2)C1 | 260 | 4.3 | 5 | 0.6 | 30 | 2 | 8 | 3 | inactive | 100 |  |  |  |  |
| O=C(OC(C(F)(F)F)C(F)(F)F)N1CCC(c2ccn(-c3ccccc3)n2)CC1 |  |  |  |  |  |  |  |  |  |  | > 70 | 0.5 | Active | > 70 |
